Assay results taken from ChEMBL document CHEMBL4257525, “Synthesis and biological evaluation of new 3-amino-2-azetidinone derivatives as anti-colorectal cancer agents” (Medchemcomm, 2018).

What was measured:
SW48 = assay: Antiproliferative activity against human SW48 cells after 72 hrs by MTT assay; format: functional, cell-based; settings: SW48, 72 h
How it was run: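 SW48 colorectal adenocarcinoma cells grown in RPMI-1640 with 10% FBS, 2 mM L-glutamine and penicillin/streptomycin at 37 °C, 5% CO2. 8000 cells per well exposed to a range of compound concentrations (in DMSO) for 72 h. MTT then added for 2 h at 37 °C, formazan solubilized, absorbance read at 570 nm. Triplicates in three independent experiments. IC50 from a four-parameter logistic fit against 0.1% DMSO controls.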

[1] = Inhibition of porcine brain tubulin polymerization measured for 15 mins by spectrophotometric method; design: species or system Sus scrofa
How it was run: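 Lyophilized purified tubulin resuspended at 2.5 mg mL-1 in assembly buffer (80 mM PIPES pH 6.9, 1 mM MgCl2, 2 mM EGTA, 10% glycerol), mixed with 1 mM GTP and varying compound concentrations; 0.2% v/v DMSO vehicle control. Assembly read at 340 nm, 37 °C. IC50 = concentration inhibiting polymerization by 50%, from four-parameter logistic fit.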

**Q.** For `COc1ccc([C@H]2[C@H](NC(=O)Cc3c[nH]c4ccccc34)C(=O)N2c2cc(OC)c(OC)c(OC)c2)cc1O` (relative stereo), which IC50 (SW48) is on record?
**A.** Its IC50 is 49.4 nM.

**Q.** With `COc1ccc([C@H]2[C@H](NC(=O)c3ccco3)C(=O)N2c2cc(OC)c(OC)c(OC)c2)cc1O` (relative stereo) as the compound, how does the IC50 (SW48) read?
**A.** The IC50 was 18.6 nM.

**Q.** For `COc1ccc([C@H]2[C@H](NC(=O)c3ccc4ccccc4c3)C(=O)N2c2cc(OC)c(OC)c(OC)c2)cc1O` (relative stereo), which IC50 (SW48) is on record?
**A.** Its IC50 is 220 nM.

**Q.** Which IC50 [1] does the source give for `COc1ccc([C@H]2[C@H](NC(C)=O)C(=O)N2c2cc(OC)c(OC)c(OC)c2)cc1O` (relative stereo) here?
**A.** Its IC50 is 5050 nM.

**Q.** And the IC50 (SW48)?
**A.** The IC50 was 14 nM.

**Q.** Which IC50 (SW48) does the source give for `COc1ccc([C@H]2[C@H](NC(=O)C3CCCCC3)C(=O)N2c2cc(OC)c(OC)c(OC)c2)cc1O` (relative stereo) here?
**A.** Its IC50 is 244 nM.

**Q.** With `COc1ccc(C(=O)N[C@@H]2C(=O)N(c3cc(OC)c(OC)c(OC)c3)[C@H]2c2ccc(OC)c(O)c2)cc1` (relative stereo) as the compound, how does the IC50 (SW48) read?
**A.** The IC50 was 108 nM.

**Q.** For `COc1ccc([C@H]2[C@H](NC(=O)c3ccc(Cl)cc3)C(=O)N2c2cc(OC)c(OC)c(OC)c2)cc1O`, which IC50 (SW48) is on record?
**A.** The IC50 was 271 nM.

**Q.** Which IC50 (SW48) does the source give for `COc1ccc([C@H]2[C@H](NC(=O)c3cc(OC)c(OC)c(OC)c3)C(=O)N2c2cc(OC)c(OC)c(OC)c2)cc1O` (relative stereo) here?
**A.** Its IC50 is 564 nM.

**Q.** Which IC50 (SW48) does the source give for `COc1ccc([C@H]2[C@H](NC(=O)c3ccc(F)cc3)C(=O)N2c2cc(OC)c(OC)c(OC)c2)cc1O` (relative stereo) here?
**A.** The IC50 was 384 nM.

**Q.** For `COc1ccc([C@H]2[C@H](NC(=O)[C@H](C)N)C(=O)N2c2cc(OC)c(OC)c(OC)c2)cc1O` (relative stereo), which IC50 (SW48) is on record?
**A.** Its IC50 is 90.6 nM.
